UPR CHOP act – apoptotic UPR (CHOP) activation | CHO-CHOP luciferase reporter, luminescence; percent of tunicamycin response over DMSO baseline | AID 449763 | activation, % at 10 µM | 330,000 compounds, 0.34% hits;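 active means at 10 µM dose, activation of 40% or more, normalized to positive control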
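Evaluation: % reporter activation, DMSO baseline versus tunicamycin full activation; System: CHO-CHOP luciferase reporter cell line; Input: 500 cells/well; Incubation: 6 h compound treatment, 37 °C; Measured by: Steady-Glo luciferase luminescence; Dosing: one dose, 10 µM in 0.5% DMSO; Buffer or medium: F12 medium, 10% FBS; Benchmarks: positive tunicamycin 10 µg/mL, negative DMSO alone.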
UPR XBP1 act – adaptive UPR (XBP1) activation; 330,000 compounds, 0.33% hits; AID 463104; CHO-XBP1 luciferase reporter, IRE1-XBP1 UPR activation, luminescence; percent of tunicamycin response, DMSO as zero; activation, % at 20 µM;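 active means versus positive control, 20 µM dose yields 30% or more activation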
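Signal: luciferase luminescence; Assay system: CHO-XBP1 luciferase reporter cells; Amount: one thousand reporter cells per well; Dosing: 20 µM single concentration, DMSO 1%; Benchmarks: high control tunicamycin 10 µg/mL final, low control DMSO vehicle only; Schedule: 6 h compound exposure at 37 °C, 5% CO2; Evaluation: percent activation relative to tunicamycin reference.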
TIM10 inh – TIM10 yeast growth inhibition. S. cerevisiae TIM10 strain growth, BacTiter-Glo luminescence, 24 h. AID 463195. 330,000 compounds, 1.4% hits. inhibition, % at 10 µM;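 active means inhibition of 40% or more at the single tested concentration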;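 further: wild-type TIM10 isogenic control strain grown at permissive 25 °C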
tim10-1 inh – tim10-1 yeast growth inhibition | 330,000 compounds, 2.2% hits | AID 463190 | S. cerevisiae tim10-1 ts strain growth, BacTiter-Glo, 24 h | inhibition, % at 20 µM;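 active means inhibition of at least 40%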;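 further: mutant grown at 25 °C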
tim23-1 inh – tim23-1 yeast growth inhibition. inhibition, % at 20 µM. 330,000 compounds, 1.3% hits. S. cerevisiae tim23-1 growth, BacTiter-Glo luminescence, 24 h;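 active means growth inhibition of the mutant yeast at or above 50%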;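 further: temperature-sensitive mutant grown at 25 °C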
tim10-1 conf – confirmation of tim10-1 mutant yeast growth inhibitors. 7,400 compounds, 56% hits. inhibition, % at 20 µM. S. cerevisiae tim10-1 ts strain growth, BacTiter-Glo, 24 h. shares compounds with tim10-1 inh;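 active means inhibition of yeast growth at or above a set limit in either of two repeat tests at 20 µM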;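 further: tim10-1 mutant grown at permissive 25 °C to find synthetic lethal compounds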
TIM10 conf – confirmation of TIM10 yeast growth inhibitors; shares compounds with TIM10 inh; S. cerevisiae tim10 strain growth, BacTiter-Glo luminescence, 24 h; inhibition, % at 10 µM; 4,600 compounds, 63% hits; AID 463215;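 active means inhibition of yeast growth at or above a set limit in either of two replicates at 10 µM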; further: this counterscreen used the strain with wild-type TIM10
Numbers stand for hits; 0 = inactive; - = not tested or not shown. Only some compounds are listed: those with a hit (about 3.9% of all), similar ones and a draw of the others.

SMILES | UPR CHOP act | UPR XBP1 act | TIM10 inh | tim10-1 inh | tim23-1 inh | tim10-1 conf | TIM10 conf
CCOC(=O)c1cc(C(=O)c2cccs2)n2ccc(C(C)=O)cc12 | 0 | 0 | 50.0 | 0 | 0 | - | 36.2
CC(C)(C)c1cc(NCc2ccccn2)n2ncc(-c3ccccc3)c2n1 | 0 | 0 | 52 | 0 | 0 | - | 42
CCOc1ccc(S(=O)(=O)N2CCCCC2)cc1NC(=O)CN1C(=O)NC(C)(C2CC2)C1=O (stereo not drawn) | 0 | 0 | 0 | 0 | 0 | - | -
COc1cc2c(cc1NS(=O)(=O)N1CCCCC1)oc1ccccc12 | 0 | 0 | 44 | 41 | 0 | 37 | 35
CC1=NN(c2ccccc2)C(=O)/C1=C/c1cccc(C)c1 | 0 | 0 | 0 | 0 | 0 | - | -
Cc1c(OC(=O)CNC(=O)OC(C)(C)C)ccc2c3c(c(=O)oc12)CCC3 | 0 | 0 | 45 | 49 | 0 | 39 | 47
Clc1ccc(CN2CCN(c3ncnc4scc(-c5cccs5)c34)CC2)cc1 | 0 | 0 | 44 | 44 | 0 | 38 | 32
Fc1ccc2[nH]c3c(N4CCc5ccccc5C4)ncnc3c2c1 | 0 | 0 | 0 | 0 | 0 | - | -
O=C1CSC(c2cn(-c3ccccc3)nc2-c2cc3ccccc3oc2=O)N1Cc1ccco1 (stereo not drawn) | 0 | 0 | 42 | 0 | 0 | - | 0
O=C(CNCc1ccc(Cl)cc1)Nc1ccc(C(=O)N2CCCCCC2)cc1 | 0 | 0 | 0 | 0 | 0 | - | -
CCOc1ccccc1NC(=O)C1C2CCC3C(CCC21)C3(Cl)Cl (stereo not drawn) | 0 | 0 | 47 | 0 | 0 | 31 | 43
COc1ccc(/C=C(/C(=O)Nc2ccccc2C(=O)N2CCCC2)c2ccccc2)cc1 | 0 | 0 | 43 | 0 | 0 | - | 0
Cc1ccc(-n2cc3c(-c4cccc(Br)c4)nnc(C)c3n2)cc1 | 0 | 0 | 44.4 | 0 | 0 | - | 30.7
CCN(CC)C(=S)SC1CCCCN(C(=O)c2ccccc2)C1=O (stereo not drawn) | 0 | 0 | 0 | 0 | 0 | - | 0
O=C(CSCc1ccc(Br)cc1)Nc1ccc(S(=O)(=O)N2CCOCC2)cc1 | 0 | 0 | 0 | 0 | 0 | - | -
CCCCN(C(=O)c1cc2c(s1)CCC2)c1c(N)n(CCC)c(=O)[nH]c1=O | 0 | 0 | 0 | 0 | 0 | - | -
COc1ccccc1/C=c1\sc2nc(-c3ccccc3OC)nn2c1=O | 0 | 0 | 50 | 49 | 0 | 54 | 0
Cc1ccc(-n2nnnc2C(Cl)(Cl)c2nnnn2-c2ccc(C)cc2)cc1 | 0 | 0 | 62 | 45 | 0 | 0 | 75
CCOc1ccc(NC(=O)c2nn(C)c(C(=O)Nc3ccc(OCC)cc3)c2[N+](=O)[O-])cc1 | 0 | 0 | 93.5 | 0 | 0 | - | 0
CN(C)CCCN(C(=O)c1ccc(Cl)s1)c1nc2cc3c(cc2s1)OCO3 | 0 | 0 | 42 | 48 | 0 | 46 | 0
O=C(COC(=O)c1ccc([N+](=O)[O-])s1)Nc1ncc(C(F)(F)F)cc1Cl | 0 | 0 | 65 | 0 | 0 | - | 72
Cc1nc(Nc2ccccc2)sc1-c1ccccc1 | 0 | 0 | 63 | 54 | 0 | 54 | 0
O=C(NCC1CCCCC1)c1cccc(S(=O)(=O)N2CCCC2)c1 | 0 | 0 | 0 | 0 | 0 | - | -
CCOC(=O)N1CCN(C(=O)c2oc3ccc(S(=O)(=O)N(CC)CC)cc3c2C)CC1 | 0 | 0 | 0 | 0 | 0 | - | -
O=C(Nc1ccccc1Cl)C1CC(=O)n2c(nc3ccccc32)N1 (stereo not drawn) | 0 | 0 | 0 | 0 | 0 | - | -
SMILES | UPR CHOP act | UPR XBP1 act | TIM10 inh | tim10-1 inh | tim23-1 inh | tim10-1 conf | TIM10 conf
Cc1ccc(S(=O)(=O)N(C)c2ccc(OC(=O)c3cccs3)cc2)cc1 | 0 | 0 | 0 | 0 | 0 | - | -
O=C(Nc1cccc(F)c1)c1ccc2c(c1)OCCO2 | 0 | 0 | 41 | 0 | 0 | - | 53
COCCN(C(=O)CCc1nnc(Cc2c[nH]c3ccccc23)o1)C(C)C | 0 | 0 | 0 | 0 | 0 | - | -
CNc1ncc(C(=O)c2ccc(Cl)cc2)s1 | 0 | 0 | 0 | 0 | 0 | - | -
COc1ccc(C)cc1NC(=O)CN1CCN(S(=O)(=O)c2ccc3ccccc3c2)CC1 | 0 | 0 | 0 | 0 | 0 | - | -
Nc1nc2ccc(C(=O)Nc3ccccc3)cc2s1 | 0 | 0 | 0 | 0 | 0 | - | -
CCc1nccn1S(=O)(=O)c1ccccc1[N+](=O)[O-] | 0 | 0 | 44 | 50 | 0 | 62 | 57
CCc1cc(=O)oc2cc(OC(C)C(=O)NCC3CCC(C(=O)O)CC3)c(Cl)cc12 (stereo not drawn) | 0 | 0 | 0 | 0 | 0 | - | -
COCCn1c(C)cc(C(=O)COC(=O)c2c(C)nn(Cc3ccccc3)c2C)c1C | 0 | 0 | 41 | 0 | 0 | - | 0
Cc1n[nH]c(=O)c2c(NC(=O)CSc3ccccc3Cl)oc(C)c12 | 0 | 0 | 0 | 0 | 0 | - | -
Cc1ccc(C)c(NC(=S)N/N=C/C(C)c2ccccc2)c1 (stereo not drawn) | 0 | 0 | 48.9 | 0 | 0 | - | 0
C/C(CC(=O)Nc1ccc(N(C)C)cc1)=N\NC(=O)c1ccc(F)cc1 | 0 | 0 | 0 | 0 | 0 | - | -
CCOC(=O)c1ccc(NC(=O)C(=O)NCC2(c3ccc(OC)cc3)CCOCC2)cc1 | 0 | 0 | 0 | 0 | 0 | - | -
Cc1ccc(Cl)cc1NC(=S)NCCCSC1CCCCC1 | 0 | 0 | 42 | 42 | 0 | 0 | 0
Cc1ccc(-c2nc3cc(NS(=O)(=O)c4ccc(C)cc4)ccc3o2)cc1 | 0 | 0 | 44.8 | 0 | 0 | - | 37.0
O=C(CCCN1C(=O)/C(=C\c2cccc(Br)c2)SC1=S)Nc1cccnc1 | 0 | 0 | 45 | 0 | 0 | - | 0
Clc1ccc(CN2CCc3c([nH]c4ccccc34)C2)cc1Cl | 0 | 0 | 41 | 75 | 0 | 75 | 58
FC(F)(F)c1cccc(NC(=S)NNC(=S)Nc2cccc(C(F)(F)F)c2)c1 | 0 | 0 | 54 | 47 | 0 | 0 | 54
Cc1ccc(-c2nc3cc(N)ccc3o2)cc1 | 0 | 0 | 40.9 | 0 | 0 | - | 29.6
CC(C)N(CCNC(=O)c1nn(Cc2ccccc2)c(=O)c2ccccc12)C(C)C | 0 | 0 | 0 | 0 | 0 | - | -
COc1ccc(CNC(=O)Cn2nc(C)c3c(C)n(-c4ccc(C)cc4)nc3c2=O)cc1OC | 0 | 0 | 0 | 0 | 0 | - | -
Cc1c(Cl)cccc1NC(=S)N1CCOCC1 | 0 | 0 | 0 | 0 | 0 | - | -
CN(CCO)c1cc(Sc2nc3ccccc3s2)c2nonc2c1[N+](=O)[O-] | 0 | 0 | 53 | 41 | 0 | 39 | 26
COCC(C)n1c(C)cc(C(=O)COC(=O)C2=NN(c3ccccc3)C(=O)CC2)c1C (stereo not drawn) | 0 | 0 | 0 | 0 | 0 | - | -
